Experiment [1] deals with Aurora kinase B (Homo sapiens) (UniProt Q96GD4). Put plainly: Inhibition of human recombinant AurB at 15 nM in presence of ATP by radiometric assay relative to control. In a few lines: (§1)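 Part of a radiometric in vitro activity panel of 327 recombinant human kinases. Each kinase was tested in duplicate at one inhibitor concentration. Activity remaining was expressed as a percentage of the vehicle control, and percent inhibition was taken as 100 minus that value.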

The target of experiment [2] is Platelet-derived growth factor receptor beta (Homo sapiens) (UniProt P09619). In words: Inhibition of human recombinant PDGFRb at 15 nM related to control ULK1.
Experiment [3] deals with Proto-oncogene tyrosine-protein kinase Src (Homo sapiens) (UniProt P12931). In words: Inhibition of human recombinant SRC at 15 nM in presence of ATP by radiometric assay relative to control.
The target of experiment [4] is MAP/microtubule affinity-regulating kinase 3 (Homo sapiens) (UniProt P27448). In words: Inhibition of human recombinant MARK3 at 40 nM in presence of ATP by radiometric assay relative to control.
Experiment [5] addresses Serine/threonine-protein kinase pim-2 (Homo sapiens) (UniProt Q9P1W9). In words: Inhibition of human recombinant PIM2 at 40 nM in presence of ATP by radiometric assay relative to control.
The target of experiment [6] is Tyrosine-protein kinase Fes/Fps (Homo sapiens) (UniProt P07332). In words: Inhibition of human recombinant FES at 40 nM related to control ULK1.
For experiment [7], the target named is Activin receptor type-1-like (Homo sapiens) (UniProt P37023). Put plainly: Inhibition of human recombinant ALK1 at 500 nM related to control ULK1. In short, it runs like this: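 Panel of 327 recombinant human kinases, each assayed in vitro by radiometric activity assay in duplicate at a single inhibitor concentration per compound, chosen with reference to its ULK1 inhibition. Activity remaining was expressed as percent of vehicle control, and percent inhibition was calculated as 100 minus percent activity remaining.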

In experiment [8] the target is Serine/threonine-protein kinase B-raf (Homo sapiens) (UniProt P15056). In words: Inhibition of human recombinant BRAF at 500 nM in presence of ATP by radiometric assay relative to control. In short, it runs like this:
as §1

Experiment [9] addresses T1, Serine/threonine-protein kinase TAO3 (Homo sapiens) (UniProt Q9H2K8).
T1 sequence (whole entry): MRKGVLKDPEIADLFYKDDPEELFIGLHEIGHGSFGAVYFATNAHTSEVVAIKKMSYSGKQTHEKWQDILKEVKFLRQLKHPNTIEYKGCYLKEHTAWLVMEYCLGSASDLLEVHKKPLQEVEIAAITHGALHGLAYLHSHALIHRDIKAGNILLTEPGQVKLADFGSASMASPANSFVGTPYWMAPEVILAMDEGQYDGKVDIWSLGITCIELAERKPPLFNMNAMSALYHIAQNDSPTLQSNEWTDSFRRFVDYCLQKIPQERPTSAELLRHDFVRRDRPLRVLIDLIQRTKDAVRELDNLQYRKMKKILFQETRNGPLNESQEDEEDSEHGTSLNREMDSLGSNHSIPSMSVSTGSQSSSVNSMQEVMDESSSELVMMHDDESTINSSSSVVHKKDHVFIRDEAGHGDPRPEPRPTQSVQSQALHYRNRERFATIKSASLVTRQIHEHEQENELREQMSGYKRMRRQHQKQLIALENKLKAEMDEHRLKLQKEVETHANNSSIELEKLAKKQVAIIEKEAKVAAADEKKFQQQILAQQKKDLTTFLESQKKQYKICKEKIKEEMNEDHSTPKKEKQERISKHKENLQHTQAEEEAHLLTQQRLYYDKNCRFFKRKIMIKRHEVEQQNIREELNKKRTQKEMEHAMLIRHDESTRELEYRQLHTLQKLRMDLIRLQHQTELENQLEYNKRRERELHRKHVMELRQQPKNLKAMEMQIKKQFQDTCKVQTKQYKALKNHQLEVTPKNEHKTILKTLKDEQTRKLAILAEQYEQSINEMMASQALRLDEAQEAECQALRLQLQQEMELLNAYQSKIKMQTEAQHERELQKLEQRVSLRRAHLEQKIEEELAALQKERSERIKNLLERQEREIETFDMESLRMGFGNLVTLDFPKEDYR
In words: Inhibition of human recombinant TAO3 at 500 nM in presence of ATP by radiometric assay relative to control.

Experiment [10] deals with Cyclin-dependent kinase 1 (Homo sapiens) (UniProt P06493). In words: Inhibition of human recombinant CDC2 at 500 nM related to control ULK1.
Experiment [11] concerns the target T2, Eukaryotic elongation factor 2 kinase (Homo sapiens) (UniProt O00418).
T2 sequence (whole entry): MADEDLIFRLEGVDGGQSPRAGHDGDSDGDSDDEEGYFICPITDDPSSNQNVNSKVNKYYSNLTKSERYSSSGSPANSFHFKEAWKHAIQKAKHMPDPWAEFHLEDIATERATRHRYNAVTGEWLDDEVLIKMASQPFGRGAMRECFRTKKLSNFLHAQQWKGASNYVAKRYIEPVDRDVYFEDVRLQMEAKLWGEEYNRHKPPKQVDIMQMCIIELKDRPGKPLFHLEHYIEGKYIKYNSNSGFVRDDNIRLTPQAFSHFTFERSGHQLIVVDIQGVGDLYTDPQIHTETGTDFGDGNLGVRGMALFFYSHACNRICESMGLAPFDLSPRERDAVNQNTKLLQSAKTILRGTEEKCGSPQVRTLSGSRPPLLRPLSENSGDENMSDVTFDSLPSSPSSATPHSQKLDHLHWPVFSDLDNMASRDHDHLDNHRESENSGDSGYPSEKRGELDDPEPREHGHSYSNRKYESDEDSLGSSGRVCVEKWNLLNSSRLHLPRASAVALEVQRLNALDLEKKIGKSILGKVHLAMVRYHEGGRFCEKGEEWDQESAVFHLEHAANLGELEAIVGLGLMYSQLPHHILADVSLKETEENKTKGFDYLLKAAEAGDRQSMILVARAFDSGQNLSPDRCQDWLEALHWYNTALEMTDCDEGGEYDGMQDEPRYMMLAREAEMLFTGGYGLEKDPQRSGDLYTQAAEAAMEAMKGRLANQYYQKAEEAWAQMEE
Put plainly: Inhibition of human recombinant eEF2K at 500 nM related to control ULK1.

This is an account of results in ChEMBL document CHEMBL5653631, “A Potent and Selective ULK1 Inhibitor Suppresses Autophagy and Sensitizes Cancer Cells to Nutrient Stress” (iScience, 2018).

Chain of Platelet-derived growth factor receptor beta (Homo sapiens) (P09619 whole entry): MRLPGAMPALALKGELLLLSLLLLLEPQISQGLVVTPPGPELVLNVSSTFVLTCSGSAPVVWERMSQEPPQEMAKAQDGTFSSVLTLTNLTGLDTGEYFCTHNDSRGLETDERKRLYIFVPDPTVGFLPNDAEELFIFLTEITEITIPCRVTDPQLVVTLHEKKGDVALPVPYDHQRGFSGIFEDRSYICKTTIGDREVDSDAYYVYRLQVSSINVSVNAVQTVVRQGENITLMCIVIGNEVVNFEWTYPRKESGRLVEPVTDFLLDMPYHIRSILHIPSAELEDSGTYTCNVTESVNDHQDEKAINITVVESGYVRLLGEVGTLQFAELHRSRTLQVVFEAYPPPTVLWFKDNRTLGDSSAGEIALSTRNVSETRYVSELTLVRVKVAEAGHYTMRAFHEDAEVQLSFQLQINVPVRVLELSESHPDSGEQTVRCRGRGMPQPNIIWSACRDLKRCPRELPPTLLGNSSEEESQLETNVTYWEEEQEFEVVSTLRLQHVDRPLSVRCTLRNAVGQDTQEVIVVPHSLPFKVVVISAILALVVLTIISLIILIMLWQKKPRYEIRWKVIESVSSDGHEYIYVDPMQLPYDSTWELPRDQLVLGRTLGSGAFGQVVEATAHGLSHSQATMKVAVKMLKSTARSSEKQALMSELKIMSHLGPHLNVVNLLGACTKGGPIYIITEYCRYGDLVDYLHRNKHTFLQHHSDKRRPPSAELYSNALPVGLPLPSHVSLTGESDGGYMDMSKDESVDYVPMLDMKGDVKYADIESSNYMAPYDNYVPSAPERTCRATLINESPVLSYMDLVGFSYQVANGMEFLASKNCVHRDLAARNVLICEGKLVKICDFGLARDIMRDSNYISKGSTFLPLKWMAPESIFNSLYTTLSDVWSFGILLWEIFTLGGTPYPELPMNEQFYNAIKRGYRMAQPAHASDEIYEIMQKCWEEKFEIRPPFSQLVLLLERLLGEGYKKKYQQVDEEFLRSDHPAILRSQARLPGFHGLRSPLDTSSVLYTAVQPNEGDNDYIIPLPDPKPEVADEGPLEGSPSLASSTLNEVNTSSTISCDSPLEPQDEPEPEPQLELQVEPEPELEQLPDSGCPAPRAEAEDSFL
Chain of Serine/threonine-protein kinase B-raf (Homo sapiens) (P15056 whole entry): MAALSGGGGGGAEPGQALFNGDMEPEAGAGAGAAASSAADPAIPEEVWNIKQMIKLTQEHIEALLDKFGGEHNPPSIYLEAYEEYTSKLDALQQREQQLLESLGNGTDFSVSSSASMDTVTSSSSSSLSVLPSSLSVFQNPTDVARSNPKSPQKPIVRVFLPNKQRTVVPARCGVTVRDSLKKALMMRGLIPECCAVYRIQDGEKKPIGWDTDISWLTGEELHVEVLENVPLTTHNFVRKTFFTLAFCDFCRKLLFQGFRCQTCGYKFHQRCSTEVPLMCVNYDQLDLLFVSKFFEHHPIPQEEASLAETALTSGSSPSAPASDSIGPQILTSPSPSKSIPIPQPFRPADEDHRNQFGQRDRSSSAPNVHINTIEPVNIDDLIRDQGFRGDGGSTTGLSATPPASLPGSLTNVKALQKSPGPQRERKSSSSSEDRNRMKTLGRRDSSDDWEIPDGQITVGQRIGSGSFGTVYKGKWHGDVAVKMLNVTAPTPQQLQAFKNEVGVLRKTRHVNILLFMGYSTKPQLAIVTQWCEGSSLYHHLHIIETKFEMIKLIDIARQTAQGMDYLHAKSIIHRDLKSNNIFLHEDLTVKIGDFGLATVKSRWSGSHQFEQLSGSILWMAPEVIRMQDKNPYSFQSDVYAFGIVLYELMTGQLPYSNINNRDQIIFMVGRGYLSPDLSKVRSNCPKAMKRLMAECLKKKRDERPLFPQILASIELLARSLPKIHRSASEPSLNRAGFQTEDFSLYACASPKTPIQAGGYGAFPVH
Chain of Tyrosine-protein kinase Fes/Fps (Homo sapiens) (P07332 whole entry): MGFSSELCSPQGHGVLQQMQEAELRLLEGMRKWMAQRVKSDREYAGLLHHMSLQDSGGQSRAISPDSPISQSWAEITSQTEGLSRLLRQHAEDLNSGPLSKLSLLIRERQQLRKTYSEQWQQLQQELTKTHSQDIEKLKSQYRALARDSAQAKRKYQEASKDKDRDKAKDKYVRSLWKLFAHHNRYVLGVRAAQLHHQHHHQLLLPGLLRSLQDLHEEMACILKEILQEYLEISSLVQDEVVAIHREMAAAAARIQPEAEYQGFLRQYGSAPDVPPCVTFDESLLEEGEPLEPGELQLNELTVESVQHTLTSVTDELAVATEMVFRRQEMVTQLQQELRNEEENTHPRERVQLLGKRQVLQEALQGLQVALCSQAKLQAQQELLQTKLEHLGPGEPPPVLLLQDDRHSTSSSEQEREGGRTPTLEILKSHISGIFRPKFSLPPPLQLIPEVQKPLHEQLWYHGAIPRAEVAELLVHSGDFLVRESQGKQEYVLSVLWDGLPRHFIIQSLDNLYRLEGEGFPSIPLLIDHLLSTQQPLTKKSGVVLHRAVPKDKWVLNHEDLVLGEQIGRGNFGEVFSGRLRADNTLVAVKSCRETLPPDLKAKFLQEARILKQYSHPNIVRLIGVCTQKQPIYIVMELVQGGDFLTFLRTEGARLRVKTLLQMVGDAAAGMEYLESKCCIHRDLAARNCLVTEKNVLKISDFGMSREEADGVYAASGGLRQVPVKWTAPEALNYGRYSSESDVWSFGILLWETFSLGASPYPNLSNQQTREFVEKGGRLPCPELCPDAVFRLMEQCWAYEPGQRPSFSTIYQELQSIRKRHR
Chain of MAP/microtubule affinity-regulating kinase 3 (Homo sapiens) (P27448 whole entry, looked up): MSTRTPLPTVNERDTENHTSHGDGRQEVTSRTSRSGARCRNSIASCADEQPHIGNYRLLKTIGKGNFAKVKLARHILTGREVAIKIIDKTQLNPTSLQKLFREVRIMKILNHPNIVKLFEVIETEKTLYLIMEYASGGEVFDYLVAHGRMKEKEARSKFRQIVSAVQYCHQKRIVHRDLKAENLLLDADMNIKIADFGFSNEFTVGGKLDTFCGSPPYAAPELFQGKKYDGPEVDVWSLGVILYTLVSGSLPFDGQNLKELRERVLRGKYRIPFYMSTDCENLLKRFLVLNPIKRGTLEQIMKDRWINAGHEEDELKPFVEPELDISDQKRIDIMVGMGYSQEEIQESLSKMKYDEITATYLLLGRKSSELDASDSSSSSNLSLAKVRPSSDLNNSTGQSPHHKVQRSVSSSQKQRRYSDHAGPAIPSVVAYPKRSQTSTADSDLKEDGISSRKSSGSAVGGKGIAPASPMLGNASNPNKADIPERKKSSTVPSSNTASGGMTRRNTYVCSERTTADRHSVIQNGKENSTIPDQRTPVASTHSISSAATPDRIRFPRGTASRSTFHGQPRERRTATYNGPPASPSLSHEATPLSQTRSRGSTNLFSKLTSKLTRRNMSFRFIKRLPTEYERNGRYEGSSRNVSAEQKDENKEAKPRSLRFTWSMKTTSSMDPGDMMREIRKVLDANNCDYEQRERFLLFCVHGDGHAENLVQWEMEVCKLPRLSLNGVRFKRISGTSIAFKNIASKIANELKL
Chain of Serine/threonine-protein kinase pim-2 (Homo sapiens) (Q9P1W9 whole entry, looked up): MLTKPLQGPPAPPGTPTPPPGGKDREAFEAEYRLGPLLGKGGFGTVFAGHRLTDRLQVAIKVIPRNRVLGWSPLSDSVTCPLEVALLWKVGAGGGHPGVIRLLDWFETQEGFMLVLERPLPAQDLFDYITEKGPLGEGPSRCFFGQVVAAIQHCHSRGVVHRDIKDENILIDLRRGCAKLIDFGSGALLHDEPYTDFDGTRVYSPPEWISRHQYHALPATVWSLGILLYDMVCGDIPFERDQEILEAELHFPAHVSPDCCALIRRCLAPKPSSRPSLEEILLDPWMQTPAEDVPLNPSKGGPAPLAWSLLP
Chain of Proto-oncogene tyrosine-protein kinase Src (Homo sapiens) (P12931 2-536 limits assumed): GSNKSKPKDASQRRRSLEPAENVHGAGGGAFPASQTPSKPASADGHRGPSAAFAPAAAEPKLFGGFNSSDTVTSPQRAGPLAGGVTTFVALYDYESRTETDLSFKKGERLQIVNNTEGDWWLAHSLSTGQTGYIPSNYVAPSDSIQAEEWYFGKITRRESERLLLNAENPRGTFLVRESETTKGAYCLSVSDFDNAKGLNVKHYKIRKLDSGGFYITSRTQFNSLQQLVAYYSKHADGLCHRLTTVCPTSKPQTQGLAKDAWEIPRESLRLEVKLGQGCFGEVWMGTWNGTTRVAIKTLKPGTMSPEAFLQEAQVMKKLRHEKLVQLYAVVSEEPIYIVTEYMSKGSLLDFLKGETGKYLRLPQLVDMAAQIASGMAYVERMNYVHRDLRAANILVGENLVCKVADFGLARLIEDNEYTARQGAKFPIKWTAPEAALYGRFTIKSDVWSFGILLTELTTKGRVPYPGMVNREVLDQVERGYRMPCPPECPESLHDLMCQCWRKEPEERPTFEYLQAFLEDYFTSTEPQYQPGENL
Chain of Activin receptor type-1-like (Homo sapiens) (P37023 whole entry): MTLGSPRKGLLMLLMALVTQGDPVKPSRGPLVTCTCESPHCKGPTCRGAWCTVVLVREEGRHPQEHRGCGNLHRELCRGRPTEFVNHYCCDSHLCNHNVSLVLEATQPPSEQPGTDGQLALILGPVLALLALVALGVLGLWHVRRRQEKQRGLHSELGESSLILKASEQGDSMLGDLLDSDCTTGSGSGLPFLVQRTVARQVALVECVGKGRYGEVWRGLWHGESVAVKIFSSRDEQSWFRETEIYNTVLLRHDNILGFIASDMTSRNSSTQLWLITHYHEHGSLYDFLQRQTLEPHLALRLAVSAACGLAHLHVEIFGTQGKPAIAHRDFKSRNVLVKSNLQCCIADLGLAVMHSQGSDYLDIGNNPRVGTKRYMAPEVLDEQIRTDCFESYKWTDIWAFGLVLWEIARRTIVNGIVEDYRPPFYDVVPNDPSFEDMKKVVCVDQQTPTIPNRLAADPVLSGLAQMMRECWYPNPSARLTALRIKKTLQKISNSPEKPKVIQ

For `CC(C)[C@H](NC(=O)c1cc(-c2cnn3cc(-c4ccc(OCCN5CCCCC5)cc4)cnc23)cs1)C(F)(F)F`, the values for the inhibition in [1] and in [3] were 18% and 15%, respectively. The fold change (FC) in [2] stood at 0.

In the case of `O=C(N[C@@H](C1CC1)C(F)(F)F)c1cc(-c2cnn3cc(-c4ccc(F)cc4)cnc23)cs1`, the inhibition (commonly the percentage by which the read-out fell short of the control) in [4] stood at 15%; in experiment [5], 3%. For the same compound, the fold change (FC) in experiment [6] was found to be 0.21.

As for `CNC(=O)c1ccccc1Oc1nc(Nc2cc(OC)c(OC)c(OC)c2)ncc1Br`, the figures for the fold change (FC) in [7], in experiment [10] and in experiment [11] were 0, 0.41 and 0.19, respectively. Also, the inhibition in [8] came out at 8%; in experiment [9], 0%.
